Experimental data as given in article PMC12008863 (Journal of Translational Medicine, 2025).

What was measured:
fibronectin = experiment: Immunohistochemistry of rat retina; type: in vivo, rat (Sprague–Dawley); conditions: vs STZ and STZ + NC; intravitreal AAV9, 16 weeks, n = 3; Fig. 6B
Summary of the method: (§1)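 In the STZ-induced DR model in male SD rats, animals received intravitreal AAV9 (5 μL, 1 × 10^12 vg/mL, every 8 weeks; saline control; n = 8/group). At 16 weeks, eyeballs were paraffin-embedded and cut at 5 μm. Immunohistochemistry for fibronectin or PCNA followed, with relative positivity ratio quantified; n = 3.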

PCNA = experiment: Immunohistochemistry of rat retina; type: in vivo, rat (Sprague–Dawley); conditions: vs STZ and STZ + NC; intravitreal AAV9, 16 weeks, n = 3; Fig. 6C
Summary of the method: as §1

HIF-1α [1] = experiment: Immunohistochemistry of rat retina; type: in vivo, rat (Sprague–Dawley); conditions: intravitreal AAV9, 16 weeks, n = 3; Fig. 6D
Summary of the method: (§2)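 Male Sprague–Dawley rats, 6–8 weeks old, with STZ-induced diabetic retinopathy. Under intraperitoneal ketamine (80 μg/g) and xylazine (4 μg/g), rats received 5 μL intravitreal AAV9 (1 × 10^12 vg/mL) carrying the test sequence every 8 weeks; saline as control; n = 8 rats per group. At 16 weeks, eyes were paraffin-embedded, cut at 5 μm and immunostained. Relative positivity ratio scored; mean ± SD.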

VEGFA [2] = experiment: Immunohistochemistry of rat retina; type: in vivo, rat (Sprague–Dawley); conditions: intravitreal AAV9, 16 weeks, n = 3; Fig. 6E
Summary of the method: as §2

rno-miR-223-3p = experiment: qPCR in rat retina; type: in vivo, rat (Sprague–Dawley); conditions: increased by STZ; intravitreal AAV9, n = 3; Fig. 8A
STAT4 [3] = experiment: Western blot of rat retinal tissue; type: in vivo, rat (Sprague–Dawley); conditions: increased by STZ; intravitreal AAV9, n = 3; Fig. 8C
p-STAT4 [4] = experiment: Western blot of rat retinal tissue; type: in vivo, rat (Sprague–Dawley); conditions: increased by STZ; intravitreal AAV9, n = 3; Fig. 8C
FBXW7 [5] = experiment: Western blot of rat retinal tissue; type: in vivo, rat (Sprague–Dawley); conditions: decreased by STZ; intravitreal AAV9, n = 3; Fig. 8D
Notch 1 [6] = experiment: Western blot of rat retinal tissue; type: in vivo, rat (Sprague–Dawley); conditions: increased by STZ; intravitreal AAV9, n = 3; Fig. 8E
p-AKT [7] = experiment: Western blot of rat retinal tissue; type: in vivo, rat (Sprague–Dawley); conditions: increased by STZ; intravitreal AAV9, n = 3; Fig. 8F
p-mTOR [8] = experiment: Western blot of rat retinal tissue; type: in vivo, rat (Sprague–Dawley); conditions: increased by STZ; intravitreal AAV9, n = 3; Fig. 8G
HIF-1α [9] = experiment: Western blot of rat retina; type: in vivo, rat (Sprague–Dawley); conditions: intravitreal AAV9, n = 3; Fig. S13B
Summary of the method: (§3)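 STZ-diabetic male Sprague–Dawley rats (6–8 weeks) were given intravitreal AAV9 (5 μL, 1 × 10^12 vg/mL) every 8 weeks, with saline controls. Retinal protein was extracted in RIPA with protease and phosphatase inhibitors, run on 10% SDS–PAGE and transferred to PVDF. Membranes were blocked in 5% skimmed milk, probed with primary then secondary antibody, and developed by ECL.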

VEGFA [10] = experiment: Western blot of rat retina; type: in vivo, rat (Sprague–Dawley); conditions: intravitreal AAV9, n = 3; Fig. S13C
Summary of the method: as §3

hRECs [11] = experiment: Cell entry and localization in hRECs; type: cell-based, human; conditions: 1 μM, 2 h incubation, HG medium, 37 °C; confocal microscopy; Fig. 1D
Summary of the method: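 Passage-6 hRECs spent 24 h in high-glucose medium at 37 °C, then 2 h with 1 μM test peptide, TTR homotetramer or scrambled peptide. Cells were PBS-washed, fixed (4% PFA, 20 min), permeabilized (0.1% Triton X-100) and stained overnight at 4 °C with anti-hnRNPA2B1, anti-TTR or anti-His-tag. Alexa Fluor 488/594 secondaries and Hoechst 33342 were used; imaging was confocal.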

hRECs [12] = experiment: EdU DNA synthesis assay; type: cell-based, human; conditions: high glucose (25 mM), 1 μM, n = 5; Fig. 2A, B
Summary of the method: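 hRECs (passages 5–6; 3000 cells/mL) were kept in 25 mM glucose medium with 1 μM test peptide or TTR homotetramer, with low-glucose and mannitol controls. DNA synthesis was detected with an EdU labeling kit by confocal imaging, nuclei counterstained with Hoechst 33342; n = 5.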

hRECs [13] = experiment: CCK-8 proliferation assay; type: cell-based, human; conditions: 1 μM, 5 days
Summary of the method: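 hRECs (passages 5–6; 3000 cells/mL) were grown in 25 mM glucose medium with 1 μM test peptide or TTR homotetramer, with 5.5 mM glucose and mannitol osmotic controls. Proliferation was read by CCK-8 after 5 days of culture; n = 5.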

hRECs [14] = experiment: Apoptosis; type: cell-based, human; conditions: Annexin V flow cytometry; hyperglycemia; Fig. S7
Summary of the method: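 hRECs (passages 5–6) were seeded at 3000 cells/mL and grown 120 h in low-glucose (5.5 mM), high-glucose (25 mM) or low-glucose + 20 mM mannitol (osmotic control) medium. TTR homotetramer (1 μM) or test peptide (1 μM) was added to the high-glucose medium. Apoptosis was measured by FITC Annexin V staining and flow cytometry.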

hRECs [15] = experiment: Wound healing assay; type: cell-based, human; conditions: high glucose, 1 μM, 24 h, n = 5; Fig. 3B, C
Summary of the method: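 Wound-healing kit assay on hRECs (passages 5–6) in high-glucose (25 mM) phenol red-free DMEM containing 1 μM test compound. Low glucose (5.5 mM) and mannitol (20 mM) osmotic controls included. Closure followed over 24 h; n = 5; mean ± SD, one-way ANOVA with LSD post hoc test.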

hRECs [16] = experiment: Tube formation assay; type: cell-based, human; conditions: high glucose, 1 μM, basement membrane matrix, 4 h, n = 5; Fig. 3D, E
Summary of the method: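 hRECs (passages 5–6) in 25 mM glucose medium with 1 μM test peptide or TTR homotetramer, plus low-glucose and mannitol osmotic controls, were plated on basement membrane matrix. Tube formation was then assessed.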

STAT4 mRNA = experiment: qPCR in hRECs; type: cell-based, human; conditions: high glucose, 1 μM, n = 5, Fig. 4A
Summary of the method: (§4)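 hRECs (passages 5–6) cultured 120 h in high-glucose (25 mM) medium with 1 μM test compound, alongside low-glucose and mannitol osmotic controls. Total RNA extracted and measured by qPCR: STAT4 mRNA normalised to GAPDH; hsa-miR-223-3p against a cel-miR-39-3p spike-in control. n = 5; mean ± SD; one-way ANOVA with LSD test.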

hsa-miR-223-3p = experiment: qPCR in hRECs; type: cell-based, human; conditions: high glucose, 1 μM, n = 5, Fig. 4B
Summary of the method: as §4

FBXW7 mRNA = experiment: qPCR in hRECs; type: cell-based, human; conditions: high glucose, 1 μM, n = 5, Fig. 4C
Summary of the method: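 Total RNA came from hRECs grown 120 h in low-glucose, 25 mM high-glucose or mannitol control medium, with 1 μM test peptide or TTR homotetramer in high glucose. FBXW7 mRNA was quantified by qPCR with GAPDH as reference.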

STAT4 [17] = experiment: Western blot in hRECs; type: cell-based, human; conditions: high glucose (increased by HG), 1 μM, n = 3; Fig. 4D, E
Summary of the method: (§5)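 hRECs (passages 5–6; 3000 cells/mL) were cultured 120 h in 5.5 mM glucose, 25 mM glucose or mannitol control medium, with 1 μM test peptide or TTR homotetramer added to high glucose. Lysis was in RIPA with protease/phosphatase inhibitors. Lysates were resolved on 10% SDS–PAGE, transferred to PVDF, blocked in 5% milk, probed and developed by ECL.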

p-STAT4 [18] = experiment: Western blot in hRECs; type: cell-based, human; conditions: high glucose (increased by HG), 1 μM, n = 3; Fig. 4D, E
Summary of the method: as §5

FBXW7 [19] = experiment: Western blot in hRECs; type: cell-based, human; conditions: high glucose (decreased by HG), 1 μM, n = 3; Fig. 4D, F
Summary of the method: as §5

Notch 1 [20] = experiment: Western blot in hRECs; type: cell-based, human; conditions: high glucose (increased by HG), 1 μM, n = 3; Fig. 4D, G
Summary of the method: as §5

p-AKT [21] = experiment: Western blot in hRECs; type: cell-based, human; conditions: high glucose (increased by HG), 1 μM, n = 3; Fig. 4D, H
Summary of the method: as §5

p-mTOR [22] = experiment: Western blot in hRECs; type: cell-based, human; conditions: high glucose (increased by HG), 1 μM, n = 3; Fig. 4D, I
Summary of the method: as §5

VEGFA [23] = experiment: Western blot in hRECs; type: cell-based, human; conditions: high glucose (enhanced by HG), n = 3; Fig. S8A, C
[24] = Kidney and liver pathological indexes; type: in vivo, rat (Sprague–Dawley); conditions: serum, STZ rats (raised vs normal), intravitreal AAV9
Summary of the method: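 STZ-diabetic male SD rats were given intravitreal AAV9 every 8 weeks (5 μL, 1 × 10^12 vg/mL) or saline. Serum ALT, AST and ALP activities and BUN and creatinine concentrations were measured on an automatic biochemical analyzer.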

hRECs [25] = conditions: high-glucose environment; ref [33], [34]; cited from earlier work
hnRNPA2B1 = conditions: ref [33], [34]; cited from earlier work

TTR overexpression: Rat TTR (GenBank: AAH86946.1) cloned into the pAAV-MCS vector and packaged in AAV9, intravitreal
fibronectin positivity ratio (fibronectin): lower | PCNA positivity ratio (PCNA): lower | HIF-1α level (IHC) (HIF-1α [1]): neither THIP-4 administration nor TTR overexpression affected the levels | VEGFA level (IHC) (VEGFA [2]): neither THIP-4 administration nor TTR overexpression affected the levels | rno-miR-223-3p expression (rno-miR-223-3p): reversed | STAT4 protein level (STAT4 [3]): significantly reversed | p-STAT4 protein level (p-STAT4 [4]): significantly reversed | FBXW7 protein level (FBXW7 [5]): significantly reversed | Notch 1 protein level (Notch 1 [6]): significantly reversed | p-AKT protein level (p-AKT [7]): significantly reversed | p-mTOR protein level (p-mTOR [8]): significantly reversed | HIF-1α level (western blot) (HIF-1α [9]): neither THIP-4 administration nor elevated TTR expression affected the levels | VEGFA level (western blot) (VEGFA [10]): neither THIP-4 administration nor elevated TTR expression affected the levels

transthyretin [TTR]
cellular localization (hRECs [11]): mainly accumulated in the nucleus and their signals overlapped with that of hnRNPA2B1 | DNA synthesis (EdU) (hRECs [12]): significantly reversed this trend | proliferation (CCK-8), high glucose (hRECs [13]; high glucose (25 mM), n = 5, Fig. 2C): significantly abrogated | proliferation (CCK-8), low glucose (hRECs [13]; low glucose (5.5 mM), Fig. S6): neither TTR nor the THIPs inhibited hREC proliferation | apoptosis (hRECs [14]): not significantly influenced | wound healing (hRECs [15]): significantly inhibited the accelerated hREC healing | tube length (tube formation) (hRECs [16]): reversed by TTR and the THIPs | STAT4 expression level (STAT4 mRNA): reversed in the presence of TTR or the THIPs | hsa-miR-223-3p expression level (hsa-miR-223-3p): reversed in the presence of TTR or the THIPs | FBXW7 expression level (FBXW7 mRNA): this trend was reversed | STAT4 protein level (STAT4 [17]): significantly reversed | p-STAT4 protein level (p-STAT4 [18]): significantly reversed | FBXW7 protein level (FBXW7 [19]): significantly reversed | Notch 1 protein level (Notch 1 [20]): significantly reversed | p-AKT protein level (p-AKT [21]): significantly reversed | p-mTOR protein level (p-mTOR [22]): significantly reversed | VEGFA level (VEGFA [23]): neither the THIPs nor TTR could reverse this effect | ALT activity ([24]; Fig. S12D): could not be affected by TTR or THIP-4 | AST activity ([24]; Fig. S12E): could not be affected by TTR or THIP-4 | ALP activity ([24]; Fig. S12F): could not be affected by TTR or THIP-4 | neovascularization of hRECs (hRECs [25]): inhibits the neovascularization of hRECs in a high-glucose environment | level of hnRNPA2B1 (hnRNPA2B1): could not affect the level of hnRNPA2B1
